Measured values taken from ChEMBL document CHEMBL1123544, “Syntheses of 5,6,7- and 5,7,8-trioxygenated 3',4'-dihydroxyflavones having alkoxy groups and their inhibitory activities against arachidonate 5-lipoxygenase” (J Med Chem, 1986).
pIC50: −log10 of the molar value.

The compounds below were run against T1, Polyunsaturated fatty acid 5-lipoxygenase (Rattus norvegicus, UniProt P12527) (assay: Ability to inhibit 5-lipoxygenase in rat basophilic leukemia cells.).
T1 sequence (P12527 whole entry): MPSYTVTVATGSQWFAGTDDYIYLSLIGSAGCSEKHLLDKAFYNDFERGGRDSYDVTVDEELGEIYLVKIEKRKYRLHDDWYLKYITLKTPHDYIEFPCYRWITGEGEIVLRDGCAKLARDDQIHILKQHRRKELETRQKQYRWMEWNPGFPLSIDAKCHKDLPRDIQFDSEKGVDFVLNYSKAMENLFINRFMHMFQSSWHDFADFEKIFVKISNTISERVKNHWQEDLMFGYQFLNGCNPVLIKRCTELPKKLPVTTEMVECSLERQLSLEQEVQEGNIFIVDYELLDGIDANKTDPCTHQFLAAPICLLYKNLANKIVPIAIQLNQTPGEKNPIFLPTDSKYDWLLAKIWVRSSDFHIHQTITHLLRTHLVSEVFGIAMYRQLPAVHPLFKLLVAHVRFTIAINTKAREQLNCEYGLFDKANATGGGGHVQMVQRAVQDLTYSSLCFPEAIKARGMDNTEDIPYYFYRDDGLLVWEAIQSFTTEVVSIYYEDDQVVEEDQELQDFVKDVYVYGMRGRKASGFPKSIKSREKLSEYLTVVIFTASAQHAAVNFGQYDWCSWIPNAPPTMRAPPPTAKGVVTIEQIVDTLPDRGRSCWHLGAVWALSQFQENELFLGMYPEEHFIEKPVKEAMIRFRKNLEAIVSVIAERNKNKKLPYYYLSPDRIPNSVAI
Format: cell-based, RBL-1
In short: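 Enzyme: RBL cell sonicate high-speed supernatant, 25–50% ammonium sulfate cut, desalted on Sephadex G-25 (68 μg protein). Compound in ethanol preincubated 5 min with enzyme. Reaction started with 25 μM [1-14C]arachidonic acid, 30 °C for 5 min in 50 mM potassium phosphate pH 7.4 with 2 mM ATP and 2 mM CaCl2. Radio-TLC of 5-HPETE; IC50 from concentration series.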
Compound `CCCCCCCCCCCCCCCCOc1c(OC)c(OC)cc2oc(-c3ccc(O)c(O)c3)cc(=O)c12` has a pIC50 of 6.85.
`CCCCCCCCCCCCOc1cc(O)c2c(=O)cc(-c3ccc(O)c(O)c3)oc2c1OC` showed a pIC50 of 6.74.
`CCCCOc1c(OC)cc2oc(-c3ccc(OC(C)=O)c(OC(C)=O)c3)cc(=O)c2c1OC` showed a pIC50 of 7.00.
For `CCCCCCCCCCCCCCCCOc1c(OC)cc2oc(-c3ccc(O)c(O)c3)cc(=O)c2c1O`, the pIC50 was 5.00.
`CCCCCCCCCCCCCCCCCCOc1c(OC)cc2oc(-c3ccc(O)c(O)c3)cc(=O)c2c1O` gave a pIC50 of 5.00.
Compound `COc1cc(OC)c2c(=O)cc(-c3ccc(O)c(O)c3)oc2c1OC` has a pIC50 of 6.37.
`CCCCCCCCCCCCOc1cc2oc(-c3ccc(O)c(O)c3)cc(=O)c2c(O)c1OC` showed a pIC50 of 6.85.
`COc1cc2oc(-c3ccc(O)c(O)c3)cc(=O)c2c(O)c1OC` [CIRSILIOL] gave a pIC50 of 7.02.
Compound `CCCCOc1c(OC)cc2oc(-c3ccc(O)c(O)c3)cc(=O)c2c1O` has a pIC50 of 7.82.
`CCCCCCCCCCOc1c(OC)cc2oc(-c3ccc(O)c(O)c3)cc(=O)c2c1OC` was tested, and the pIC50 was 7.77.
With `COc1cc2oc(-c3ccc(OC(C)=O)c(OC(C)=O)c3)cc(=O)c2c(OC)c1OC` the pIC50 was 6.00.
`CCCCCCCCOc1c(OC)cc2oc(-c3ccc(OC(C)=O)c(OC(C)=O)c3)cc(=O)c2c1OC` was tested, and the pIC50 was 7.38.
In the case of `CCCCCOc1c(OC)cc2oc(-c3ccc(O)c(O)c3)cc(=O)c2c1OC`, the pIC50 was 7.46.
`CCCCCCCCCCCCCCCCOc1c(OC)cc2oc(-c3ccc(O)c(O)c3)cc(=O)c2c1OC` was tested, and the pIC50 was 5.82.
`CCCCCCCCOc1c(OC)cc2oc(-c3ccc(O)c(O)c3)cc(=O)c2c1OC` was tested, and the pIC50 was 7.66.
Compound `CCCCCCOc1c(OC)c(OC)cc2oc(-c3ccc(O)c(O)c3)cc(=O)c12` has a pIC50 of 7.82.
In the case of `CCCCCCCCCCCCCCCCCCOc1c(OC)cc2oc(-c3ccc(O)c(O)c3)cc(=O)c2c1OC`, the pIC50 was 5.00.
For `CCCCCCCCCCCCOc1cc2oc(-c3ccc(O)c(O)c3)cc(=O)c2c(OC)c1OC`, the pIC50 was 7.00.
`CCCCCCCCCCCCCCCCOc1c(OC)cc2oc(-c3ccc(OC(C)=O)c(OC(C)=O)c3)cc(=O)c2c1OC` showed a pIC50 of 5.00.
In the case of `CCCCCCCCCCOc1c(OC)cc2oc(-c3ccc(OC(C)=O)c(OC(C)=O)c3)cc(=O)c2c1OC`, the pIC50 was 7.52.
`CCCCCCOc1c(OC)cc2oc(-c3ccc(OC(C)=O)c(OC(C)=O)c3)cc(=O)c2c1OC` showed a pIC50 of 7.30.
`CCCCCCCCCCCCCCOc1c(OC)c(OC)cc2oc(-c3ccc(O)c(O)c3)cc(=O)c12` showed a pIC50 of 7.55.
For `CCCCOc1c(OC)cc2oc(-c3ccc(O)c(O)c3)cc(=O)c2c1OC`, the pIC50 was 7.28.
`CCCCCCCCCCOc1c(OC)c(OC)cc2oc(-c3ccc(O)c(O)c3)cc(=O)c12` gave a pIC50 of 7.74.
Compound `CCCCCOc1c(OC)cc2oc(-c3ccc(OC(C)=O)c(OC(C)=O)c3)cc(=O)c2c1OC` has a pIC50 of 7.55.
`CCCCCCCCCCCCOc1c(OC)cc2oc(-c3ccc(O)c(O)c3)cc(=O)c2c1OC` showed a pIC50 of 7.52.
`COc1cc2oc(-c3ccc(O)c(O)c3)cc(=O)c2c(O)c1OCCC(C)C` showed a pIC50 of 8.05.
Work on `CCCCCCCCCCCCOc1c(OC)cc(O)c2c(=O)cc(-c3ccc(O)c(O)c3)oc12` yielded a pIC50 of 6.96.
With `CCCCOc1c(OC)c(OC)cc2oc(-c3ccc(O)c(O)c3)cc(=O)c12` the pIC50 was 7.35.
In the case of `CCCCCCCCCCCCOc1c(OC)cc2oc(-c3ccc(OC(C)=O)c(OC(C)=O)c3)cc(=O)c2c1OC`, the pIC50 was 7.12.
Compound `CCCCCCCCCCOc1c(OC)cc2oc(-c3ccc(O)c(O)c3)cc(=O)c2c1O` has a pIC50 of 7.96.
`COc1cc2oc(-c3ccc(O)c(O)c3)cc(=O)c2c(OC)c1OC` showed a pIC50 of 6.62.
`CCCCCCCCOc1c(OC)c(OC)cc2oc(-c3ccc(O)c(O)c3)cc(=O)c12` was tested, and the pIC50 was 7.72.
For `CCCCCCCCCCCCCCOc1c(OC)cc2oc(-c3ccc(OC(C)=O)c(OC(C)=O)c3)cc(=O)c2c1OC`, the pIC50 was 5.00.
`CCCCCCCCCCCCCCOc1c(OC)cc2oc(-c3ccc(O)c(O)c3)cc(=O)c2c1OC` was tested, and the pIC50 was 7.15.
Work on `CCCCCCCCCCCCOc1cc(OC)c2c(=O)cc(-c3ccc(O)c(O)c3)oc2c1OC` yielded a pIC50 of 7.48.
Compound `COc1cc(O)c2c(=O)cc(-c3ccc(O)c(O)c3)oc2c1OC` has a pIC50 of 6.96.
Compound `COc1cc2oc(-c3ccc(O)c(O)c3)cc(=O)c2c(OC)c1OCCC(C)C` has a pIC50 of 7.59.
`CCCCCCOc1c(OC)cc2oc(-c3ccc(O)c(O)c3)cc(=O)c2c1OC` was tested, and the pIC50 was 7.85.
Compound `CCCCCCCCCCCCCCOc1c(OC)cc2oc(-c3ccc(O)c(O)c3)cc(=O)c2c1O` has a pIC50 of 5.00.
With `CCCCCCCCCCCCCCCCCCOc1c(OC)c(OC)cc2oc(-c3ccc(O)c(O)c3)cc(=O)c12` the pIC50 was 5.05.
`CCCCCCCCCCCCOc1cc(OC)c(OC)c2oc(-c3ccc(O)c(O)c3)cc(=O)c12` showed a pIC50 of 7.66.
Compound `CCCCCOc1c(OC)c(OC)cc2oc(-c3ccc(O)c(O)c3)cc(=O)c12` has a pIC50 of 7.49.
`CCCCCCCCCCCCOc1c(OC)c(OC)cc2oc(-c3ccc(O)c(O)c3)cc(=O)c12` was tested, and the pIC50 was 7.74.
`CCCCCCCCCCCCOc1c(OC)cc(OC)c2c(=O)cc(-c3ccc(O)c(O)c3)oc12` gave a pIC50 of 6.96.
With `CCCCCCOc1c(OC)cc2oc(-c3ccc(O)c(O)c3)cc(=O)c2c1O` the pIC50 was 7.70.
`COc1cc2oc(-c3ccc(O)c(O)c3)cc(=O)c2c(OCCC(C)C)c1OC` was tested, and the pIC50 was 7.80.
`CCCCCCCCCCCCOc1c(OC)cc2oc(-c3ccc(O)c(O)c3)cc(=O)c2c1O` showed a pIC50 of 7.59.
With `CCCCCCCCOc1c(OC)cc2oc(-c3ccc(O)c(O)c3)cc(=O)c2c1O` the pIC50 was 7.96.
Work on `CCCCCCCCCCCCCCCCCCOc1c(OC)cc2oc(-c3ccc(OC(C)=O)c(OC(C)=O)c3)cc(=O)c2c1OC` yielded a pIC50 of 5.00.
For `CCCCCOc1c(OC)cc2oc(-c3ccc(O)c(O)c3)cc(=O)c2c1O`, the pIC50 was 7.66.
